Assay results from different studies.
Target: Serine/threonine-protein kinase 26 (STK26, Homo sapiens, UniProt Q9P289)

With `C1=C/COCc2cc(ccc2OCCN2CCCC2)Nc2nccc(n2)-c2cccc(c2)COC/1` the remaining binding was 74% (binding; 0.1 µM).
`CC#CC(=O)N1CCC[C@H]1c1nc(-c2ccc(C(=O)Nc3ccccn3)cc2)c2c(N)nccn12` has an inhibition of 0% (enzyme activity; inhibitor; 1 µM).
`COc1ccc2[nH]c3c4[nH]c5ccc(OC)cc5c4c4c(c3c2c1)C(=O)NC4=O` gave a remaining binding of 85% (binding; competition with immobilised ligand; 1 µM).
For `CC(C)S(=O)(=O)c1ccc2nccc(Nc3ccc4sc(C5CCCC5)nc4c3)c2c1`, the activity vs control was 84% (enzyme activity; inhibitor; 1 µM).
The inhibition of `Cc1cc(O)c(-c2ccc([C@@H](C)CN(C)C)cc2)c2c1[nH]c(=O)c1sccc12` is reported as 19.3% (enzyme activity; inhibitor; 0.1 µM).
`CO[C@@H]1[C@H](N(C)C(=O)c2ccccc2)C[C@H]2O[C@]1(C)n1c3ccccc3c3c4c(c5c6ccccc6n2c5c31)C(=O)NC4` has an inhibition of 47% (enzyme activity; inhibitor; 1 µM).
With `CCCCC(=O)Nc1ccc(-c2ccc3ncn(CCC)c(=O)c3c2)cn1` the remaining binding was 100% (binding; competition with immobilised ligand; 0.5 µM).
The remaining binding of `CN1CCN(C(=O)c2ccc(NC(=O)Nc3ccc(N(C)c4ccnc(Nc5ccc(CS(C)(=O)=O)cc5)n4)cc3)cc2)CC1` is reported as 11% (binding; competition with immobilised ligand; 1 µM).
